A selection: hits, their analogues and other compounds. The true share with any hit is near 3%.
SENP1 inh = human SENP1 catalytic domain inhibitors, primary screen, biochemical, FRET, uHTS; 360,000 tested, 0.21% active; recombinant SENP1 catalytic domain, CyPet-SUMO1-YPet FRET cleavage; Sentrin-specific protease 1 (Homo sapiens), Q9P0U3; inhibition, % at 10 µM;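 active means inhibition at least 30% at 10 µM, raw YFP signal under a set limit, fluorescence ratio 0.5 to 1.5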;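 further: 0% = enzyme with DMSO and 100% = no enzyme wells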
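system = hSENP1 catalytic domain, recombinant | reagent = SFCypet-SUMO1-SFYpet substrate at 25 nM | doses = one dose per compound, 10 µM, 0.5% DMSO | incubation = enzyme reaction for 50 min at room temperature, dark | measured by = FRET, CFP and YFP emission | controls = no-enzyme low, enzyme-DMSO high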
HNF4A DNA FP = change in binding of human HNF4A to DNA, primary screen, biochemical, fluorescence polarization, FITC-DNA; Hepatocyte nuclear factor 4-alpha (Homo sapiens), P41235; 1 h; activity change, % at 10 µM; 360,000 tested, 0.3% active; AID 1224865, 2016; in the data active means activity change above about 30%, passing the limit was not always enough
Target sequence (P41235 whole entry, looked up): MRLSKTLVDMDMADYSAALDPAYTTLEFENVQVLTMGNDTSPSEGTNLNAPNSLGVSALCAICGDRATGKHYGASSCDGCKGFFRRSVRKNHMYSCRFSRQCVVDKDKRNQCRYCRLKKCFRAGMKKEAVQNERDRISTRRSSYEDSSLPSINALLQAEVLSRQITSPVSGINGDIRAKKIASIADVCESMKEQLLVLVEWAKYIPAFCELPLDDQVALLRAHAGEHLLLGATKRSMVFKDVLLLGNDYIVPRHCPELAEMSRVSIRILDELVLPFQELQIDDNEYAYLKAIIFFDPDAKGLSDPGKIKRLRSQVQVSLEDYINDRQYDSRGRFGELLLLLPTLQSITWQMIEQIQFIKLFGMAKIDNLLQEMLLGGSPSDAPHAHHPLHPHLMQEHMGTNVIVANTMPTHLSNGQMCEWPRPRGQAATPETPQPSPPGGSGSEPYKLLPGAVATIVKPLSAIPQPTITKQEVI
Myeloid diff MLP = induction of myeloid progenitor differentiation, primary screen, cell-based, flow cytometry, MLPCN library. 360,000 tested, 1% active. AID 624256, 2012. calls only at 10 µM. ER-HoxA9 myeloid progenitors, lysozyme-GFP differentiation;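 active means normalized GFP-positive differentiation at or above the plate's own cutoff, the solvent-only control mean plus 3 SD; inconclusive means no clear call, values can overlap the other calls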;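 further: cells exposed to compound for four days before flow analysis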
DSG3 Ab inh = inhibitors of pemphigus antibody binding to DSG3, primary screen, biochemical, bead-based, flow cytometry, scFv-GFP; Desmoglein-3 (Homo sapiens), P32926; 310,000 tested, 0.48% active; AID 588358, 2011; binding (percent of control), % at 10 µM; DSG3-coupled beads, scFv-anti-DSG3-GFP binding; active compounds read low;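 active means binding more than 3 SD below its plate's average and above zero; inconclusive means below that plate limit but binding exactly zero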;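 further: hits lower antibody fragment binding to DSG3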
Exocytosis inh = LAMP-1 surface exposure blockers, TALL-104 cells – cell-based, flow cytometry, MLPCN library, primary screen; TALL-104 LAMP-1 surface exposure; cells stimulated with thapsigargin and PMA; inhibition, % at 10 µM; 360,000 tested, 0.66% active; AID 651702, 2012;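 active means inhibition above about 55%, limit read from the data; inconclusive means no clear call, values can overlap the other calls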
H9c2 protect = cardioprotection against H2O2-induced cell death, primary screen, uHTS, H9c2 cells, ATPLite luminescence | 360,000 tested, 0.63% active | protection from H2O2 cell death, % at 20 µM | AID 588492, 2011 | H9c2 cardiomyocytes, H2O2 injury protection, 2 h;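 active means compounds giving at least 50% protection of heart cells from peroxide-induced death in the single-dose screen, raw or plate-pattern-corrected value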;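 further: 0% = DMSO wells with peroxide and 100% = DMSO wells without peroxide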
* hit, by the source's call; i = inactive; ? = inconclusive; nt = not tested or not shown; + = active, no number.

SMILES	SENP1 inh	HNF4A DNA FP	Myeloid diff MLP	DSG3 Ab inh	Exocytosis inh	H9c2 protect
COc1ccc(C(NC(=O)C2CCN(Cc3ccc(Oc4ccccc4)cc3)CC2)c2ccccc2C)cn1 (centres undefined)	0	0	i	nt	50	-10
O=C(CCCN1C(=O)/C(=C/c2cccs2)SC1=S)Nc1cccnc1	-3	2	i	68*	0	-4
CCOc1ccc(S(=O)(=O)N(C)CCO)cc1-c1nc2c(C(C)(C)C)nn(C)c2c(=O)[nH]1	0	0	i	104	0	56*
O=C(CCl)NNC(=O)c1c(O)c2ccccc2[nH]c1=O	-1	2	+	100	-6	-3
COc1ccc2nc3c(cc2c1)c(NC(=O)C1CCCO1)nn3CC(C)C (centres undefined)	-17	-1	i	nt	-1	98*
O=C(Cn1nnc(-c2ccccc2)n1)N/N=C/c1cc([N+](=O)[O-])c(Cl)cc1Cl	0	-1	i	74*	1	-17
Nc1ncnc2oc(-c3ccco3)c(-c3ccco3)c12	-7	-56	i	52*	-5	21
O=C1CSC(=S)N1N=Cc1c(O)ccc2ccccc12	-30	93*	i	94	8	56*
C=CCNC(=O)/C(C#N)=C\c1cc(Cl)c(O)c(OCC)c1	-45	4	i	96	-6	2
Cn1nc(C(=O)Nc2ccc3c(c2)OCCO3)cc1C(=O)O	2	-3	i	104	-1	-16
CCOC(=O)Cc1csc(NC(=O)NC2(C(F)(F)F)Oc3ccc(Cl)cc3O2)n1 (centres undefined)	2	1	i	102	-2	62*
COc1ccc(C(C(=O)NCc2ccccc2)N(Cc2cccnc2)C(=O)c2snc(C(N)=O)c2N)cc1OC (centres undefined)	-6	3	i	105	11	13
NC(=O)CC[C@H](NC(=O)c1ccc(F)cc1)C(=O)OCC(=O)Nc1c(F)c(F)c(F)c(F)c1F	4	0	i	87	-6	1
COc1cc(Nc2nc3ccccc3n3nnnc23)cc(OC)c1OC	-50	13	i	103	-2	68*
Cc1cccc(NC(=O)CN(CC2CCCO2)C(=O)c2cc3ccccc3o2)c1C (centres undefined)	-5	7	i	104	-3	4
CCCNC(=O)c1ccc(C)c(NC(=O)C2=C(C)OCCS2)c1	2	3	i	122	-12	2
CCCCn1c(N)c(-c2nc3ccccc3s2)c2c([N+](=O)[O-])nn(C)c(=O)c21	-17	8	i	85*	-1	-14
O=C(Nc1cccc(-c2nc3cccnc3s2)c1)c1ccco1	-1	-1	i	102	-2	70*
CC1CCCC(NC(=O)COC(=O)CCC(=O)c2ccc(F)cc2)C1C (centres undefined)	3	-1	i	89	-35	8
O=C1NC(=O)c2c(Br)c(Br)c(Br)c(Br)c21	2	1	i	115	0	59*
COc1ccccc1CNC(=O)c1sccc1C	-3	1	i	111	-11	1
CCOc1ccc(C(=O)N2CCCC2C(=O)O)cc1 (centres undefined)	1	0	+	95	2	-5
COc1ccc(N=Cc2c(O)c3ccccc3n2C(C)=O)cc1	-35	97*	i	143	2	-10
Cc1ccc(C(=O)C(C)OC(=O)Cc2n[nH]c(=O)c3ccccc23)cc1 (centres undefined)	1	-1	i	102	-6	12
C[C@H](O)[C@@H]1C(=O)N2CCc3c([nH]c4ccccc34)[C@@H]2C[C@@H]1N(C)C(=O)Nc1cc(Cl)cc(Cl)c1	-65	3	i	98	-3	-22
SMILES	SENP1 inh	HNF4A DNA FP	Myeloid diff MLP	DSG3 Ab inh	Exocytosis inh	H9c2 protect
Cc1ccc(S(=O)(=O)N(Cc2ccc(Cl)cc2)c2ccccc2C(=O)O)cc1	1	-7	i	107	6	-4
O=C(CSc1nc2ncc(Cl)cc2[nH]1)NCC(=O)Nc1ccc(F)c(F)c1F	0	1	i	103	-1	1
Cc1sc(NC(=O)c2ccco2)c(C(c2cccnc2)N2CCN(c3ccc(F)cc3)CC2)c1C (centres undefined)	2	-2	+	95	0	-4
COc1ccc(N2CC(C(=O)Nc3ccc(S(=O)(=O)N4CCCC4)cc3)CC2=O)cc1 (centres undefined)	1	-1	i	31*	-14	-1
CN(C)c1ccc(/C=C2\SC(=S)N(Nc3ncc(C(F)(F)F)cc3Cl)C2=O)cc1	-23	166	+	nt	1	-2
CC1(C)CC(=O)C(C=Nc2cc(C(=O)c3ccccc3)ccc2N)=C(O)C1	-27	31	+	105	-2	17
CCOc1ccccc1N1CC(O)=C(c2nc3ccccc3s2)C1=N	-10	8	?	99	2	95*
COc1ccc(-n2ncc3c2CC(C)(C)CC3NC(=O)CCN2CCCCC2=O)cc1 (centres undefined)	2	-1	+	93	0	-2
O=C(CCC(=O)Nc1cc(C(F)(F)F)ccc1Cl)N/N=C\c1cc([N+](=O)[O-])ccc1O	-6	-2	i	108	27	44
Cc1cc(Cl)ccc1NC(=O)CN1C(=O)C(=O)N(C2CCCC2)C1=O	-1	4	i	99	5	5
Cc1sc2ncnc(N3CCC(C(=O)N(C)CC(=O)Nc4ccccc4Cl)CC3)c2c1C	-1	0	i	100	2	46
Cn1c(=O)[nH]c(=O)c2c1nc(N(CCO)Cc1ccccc1)n2CCCc1ccccc1	0	-1	?	110	-2	52*
COCCN(CC(=O)Nc1cccc(C)c1C)C(=O)c1ccc(-n2cccn2)cc1	-1	2	i	100	-6	-3
COc1ccc2nc(NC(=O)CSc3nc4cccnc4n3C)sc2c1	-3	0	i	84*	-3	-16
CC(=O)Nc1ccc(-c2cc(N)n(-c3ccccc3)n2)cc1	-7	5	i	98	-6	1
COc1ccc(CNC(=O)c2cccc(S(=O)(=O)N3CCCCC3)c2)cc1OC	2	1	i	101	-2	-15
O=C1N=C(N2CCCC2)S/C1=C\c1ccccc1	1	-2	+	nt	-1	1
N=c1c2c(ncn1Cc1ccco1)Oc1ccc3ccccc3c1C2c1ccccc1 (centres undefined)	0	6	?	127	21	-21
CC(C)c1ccc(OCc2cccc(C(=O)N/N=C/c3cccnc3)c2)cc1	2	-1	+	113	-2	-5
COc1ccc(NC(=O)CSc2ccc3c4c(cccc24)C(=O)c2ccccc2-3)cc1	-23	-21	+	137	4	7
S=C(NCc1ccccc1)Nc1ccncc1	0	-2	+	100	2	-10

Screening data from PubChem BioAssay.
